What was measured:
[1] = target: T1, Voltage-gated inwardly rectifying potassium channel KCNH2 (Homo sapiens, UniProt Q12809); experiment: Activation of human ERG1 isoform 1 expressed in Xenopus laevis oocytes assessed as shifting of voltage dependence of inactivation towards positive potentials at 30 uM by two electrode voltage clamp technique; type: cell-based; details: oocyte
In short: (§1)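 hERG1 (WT or point mutant) cRNA injected into Xenopus oocytes; two-electrode voltage clamp 1-5 days later. Bath: 96 mM NaCl, 2 mM KCl, 1 mM CaCl2, 2 mM MgCl2, 5 mM Hepes, pH 7.6. Holding potential -90 mV. Protocols repeated 10-15 min after adding compound to the bath, diluted from a 10 mM DMSO stock; one concentration per oocyte.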

[2] = target: T2, Voltage-gated inwardly rectifying potassium channel KCNH2 (Homo sapiens, UniProt Q12809, L553A); experiment: (§2) Activation of human ERG1 L553A mutant expressed in Xenopus laevis oocytes assessed as slowing of tail current deactivation at 3 uM by two electrode voltage clamp technique; type: cell-based; details: oocyte; in short: as §1
[3] = target: T3, Voltage-gated inwardly rectifying potassium channel KCNH2 (Homo sapiens, UniProt Q12809, V659A); experiment: (§3) Activation of human ERG1 V659A mutant expressed in Xenopus laevis oocytes assessed as slowing of tail current deactivation at 3 uM by two electrode voltage clamp technique; type: cell-based; details: oocyte; in short: as §1
[4] = target: T4, Voltage-gated inwardly rectifying potassium channel KCNH2 (Homo sapiens, UniProt Q12809, L666A); experiment: Activation of human ERG1 L666A mutant expressed in Xenopus laevis oocytes assessed as shifting of voltage dependence of inactivation towards positive potentials at 3 uM by two electrode voltage clamp technique; type: cell-based; details: oocyte; in short: as §1
[5] = target: Voltage-gated inwardly rectifying potassium channel KCNH2 (Homo sapiens, UniProt Q12809, Y652A); experiment: Activation of human ERG1 Y652A mutant expressed in Xenopus laevis oocytes assessed as slowing of tail current deactivation at 3 uM by two electrode voltage clamp technique; type: cell-based; details: oocyte; in short: as §1
[6] = target: T4, Voltage-gated inwardly rectifying potassium channel KCNH2; experiment: Inhibition of human ERG1 L666A mutant expressed in Xenopus laevis oocytes assessed as decrease in current amplitude by two electrode voltage clamp technique; type: cell-based; details: oocyte; in short: as §1
[7] = target: Voltage-gated inwardly rectifying potassium channel KCNH2 (Homo sapiens, UniProt Q12809, G628C/S631C); experiment: Effect on human ERG1 G628C/S631C mutant expressed in Xenopus laevis oocytes at 3 uM by two electrode voltage clamp technique; type: cell-based; details: oocyte
[8] = target: T5, Voltage-gated inwardly rectifying potassium channel KCNH2 (Homo sapiens, UniProt Q12809, N658A); experiment: (§4) Activation of human ERG1 N658A mutant expressed in Xenopus laevis oocytes assessed as slowing of tail current deactivation at 3 uM by two electrode voltage clamp technique; type: cell-based; details: oocyte; in short: as §1
[9] = target: T1, Voltage-gated inwardly rectifying potassium channel KCNH2; experiment: Activation of human ERG1 isoform 1 expressed in Xenopus laevis oocytes assessed as increase in peak tail current magnitude by two electrode voltage clamp technique; type: cell-based, Oocyte
[10] = target: T5, Voltage-gated inwardly rectifying potassium channel KCNH2; experiment: as §4; type: cell-based; details: oocyte; in short: as §1; remark: listed apart in the source
[11] = target: T1, Voltage-gated inwardly rectifying potassium channel KCNH2; experiment: Activation of human ERG1 expressed in CHO cells assessed as enhancement of current magnitude at 10 uM by two electrode voltage clamp technique; type: cell-based
[12] = target: T6, Voltage-gated inwardly rectifying potassium channel KCNH2 (Homo sapiens, UniProt Q12809, F557L); experiment: Activation of human ERG1 F557L mutant expressed in Xenopus laevis oocytes assessed as shifting of voltage dependence of inactivation towards positive potentials at 30 uM by two electrode voltage clamp technique; type: cell-based; details: oocyte; in short: as §1
[13] = target: T4, Voltage-gated inwardly rectifying potassium channel KCNH2; experiment: Activation of human ERG1 L666A mutant expressed in Xenopus laevis oocytes assessed as shifting of voltage dependence of inactivation towards positive potentials at 30 uM by two electrode voltage clamp technique; type: cell-based; details: oocyte; in short: as §1
[14] = target: T6, Voltage-gated inwardly rectifying potassium channel KCNH2; experiment: (§5) Activation of human ERG1 F557L mutant expressed in Xenopus laevis oocytes assessed as slowing of tail current deactivation at 3 uM by two electrode voltage clamp technique; type: cell-based; details: oocyte; in short: as §1
[15] = target: T1, Voltage-gated inwardly rectifying potassium channel KCNH2; experiment: Activation of human ERG1 isoform 1 expressed in Xenopus laevis oocytes assessed as slowing of tail current deactivation by two electrode voltage clamp technique; type: cell-based; details: oocyte; in short: as §1
[16] = target: T6, Voltage-gated inwardly rectifying potassium channel KCNH2; experiment: as §5; type: cell-based; details: oocyte; in short: as §1; remark: listed apart in the source
[17] = target: T1, Voltage-gated inwardly rectifying potassium channel KCNH2; experiment: Activation of human ERG1 isoform 1 expressed in Xenopus laevis oocytes assessed as shifting of voltage dependence of inactivation towards positive potentials at 10 uM by two electrode voltage clamp technique; type: cell-based; details: oocyte; in short: as §1
[18] = target: T1, Voltage-gated inwardly rectifying potassium channel KCNH2; experiment: Activation of human ERG1 isoform 1 expressed in Xenopus laevis oocytes assessed as shifting of voltage dependence of inactivation towards positive potentials at 1 uM by two electrode voltage clamp technique; type: cell-based; details: oocyte; in short: as §1
[19] = target: Voltage-gated inwardly rectifying potassium channel KCNH2 (Homo sapiens, UniProt Q12809, I662A); experiment: Activation of human ERG1 I662A mutant expressed in Xenopus laevis oocytes assessed as shifting of voltage dependence of inactivation towards positive potentials at 3 uM by two electrode voltage clamp technique; type: cell-based; details: oocyte; in short: as §1
[20] = target: T1, Voltage-gated inwardly rectifying potassium channel KCNH2; experiment: Activation of human ERG1 isoform 1 expressed in Xenopus laevis oocytes assessed as shifting of voltage dependence of inactivation towards positive potentials at 3 uM by two electrode voltage clamp technique; type: cell-based; details: oocyte; in short: as §1
[21] = target: Voltage-gated inwardly rectifying potassium channel KCNH2 (Homo sapiens, UniProt Q12809, Y667A); experiment: Activation of human ERG1 Y667A mutant expressed in Xenopus laevis oocytes assessed as shifting of voltage dependence of inactivation towards positive potentials at 3 uM by two electrode voltage clamp technique; type: cell-based; details: oocyte; in short: as §1
[22] = target: T3, Voltage-gated inwardly rectifying potassium channel KCNH2; experiment: as §3; type: cell-based; details: oocyte; in short: as §1; remark: listed apart in the source
[23] = target: T2, Voltage-gated inwardly rectifying potassium channel KCNH2; experiment: as §2; type: cell-based; details: oocyte; in short: as §1; remark: listed apart in the source
[24] = target: T1, Voltage-gated inwardly rectifying potassium channel KCNH2; experiment: Activation of human ERG1 isoform 1 expressed in Xenopus laevis oocytes assessed as shifting of voltage dependence of inactivation towards positive potentials by two electrode voltage clamp technique; type: cell-based, Oocyte; in short: as §1
[25] = target: T1, Voltage-gated inwardly rectifying potassium channel KCNH2; experiment: Activation of human ERG1 isoform 1 expressed in Xenopus laevis oocytes assessed as enhancement of current magnitude by two electrode voltage clamp technique; type: cell-based; details: oocyte
[26] = target: Voltage-gated inwardly rectifying potassium channel KCNH2 (Homo sapiens, UniProt Q12809, V549A); experiment: Activation of human ERG1 V549A mutant expressed in Xenopus laevis oocytes assessed as shifting of voltage dependence of inactivation towards positive potentials at 3 uM by two electrode voltage clamp technique; type: cell-based; details: oocyte; in short: as §1
[27] = target: Voltage-gated inwardly rectifying potassium channel KCNH2 (Homo sapiens, UniProt Q12809, L550A); experiment: Activation of human ERG1 L550A mutant expressed in Xenopus laevis oocytes assessed as shifting of voltage dependence of inactivation towards positive potentials at 3 uM by two electrode voltage clamp technique; type: cell-based; details: oocyte; in short: as §1
[28] = target: T1, Voltage-gated inwardly rectifying potassium channel KCNH2; experiment: Binding affinity to human ERG1 expressed in Xenopus laevis oocytes assessed as half-saturation concentration; type: cell-based, Oocyte; details: read-out: Activity

## COc1ccc2nccc(C(=O)CC[C@@H]3CCN(CC#Cc4cc(F)cc(F)c4F)C[C@@H]3C(=O)O)c2c1
[1]
  Activity: 36.9 mV
[2]
  Activity: Not Active
[3]
  Activity: Not Active
[4]
  Activity: Active
[5]
  Activity: Active
[6]
  Activity: Active
[7]
  Activity: Not Active
[8]
  Activity: Not Active
[9]
  EC50: 15 µM
[10]
  Activity: Not Active
[11]
  Activity: 15%
[12]
  Activity: < 10 mV
[13]
  Activity: < 10 mV
[14]
  Activity: Not Active
[15]
  Activity: Active
[16]
  Activity: Not Active
[17]
  Activity: 28 mV
[18]
  Activity: 10.2 mV
[19]
  Activity: Active
[20]
  Activity: 17.2 mV
[21]
  Activity: Active
[22]
  Activity: Not Active
[23]
  Activity: Not Active
[24]
  EC50: 8 µM
[25]
  Activity: Active
[26]
  Activity: Active
[27]
  Activity: Active
[28]
  Kd: 9.4 µM
